In ChEMBL document CHEMBL1129260, “Evaluation of the stability and animal biodistribution of gadolinium (III) benzylamine-derivatized diethylenetriaminepentaacetic acid” (J Med Chem, 1996):

Assays:
Rattus norvegicus [1] = organism: Rattus norvegicus; assay: Biodistribution of In-LDTA (conjugated with mannoseBSA) protein using [111In]- in mature female Sprague-Dawley rat liver after injecting for 48 hr.; type: ADME, organism-based; conditions: in vivo
Summary of the method: (§1)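 SCN-LDTPA was coupled (pH 9 bicine, 24 h, RT) to BSA, mannosylated BSA or galactosylated BSA and FPLC-purified. The conjugate (400 μg) was labeled with 340 μCi 111In acetate at pH 5.5 for 45 min and gel-filtered. Mature female Sprague-Dawley rats received 19 μg of conjugate; four rats per time point. Blood, liver, bone, kidney and colon were taken and reported as %ID/organ.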

Rattus norvegicus [2] = organism: Rattus norvegicus; assay: Biodistribution of Gd-DTA (conjugated with BSA)protein using [111In]- in mature female Sprague-Dawley rat liver after injecting for 4 hour.; type: ADME, organism-based; conditions: in vivo
Summary of the method: (§2)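 Conjugate of SCN-LDTPA with BSA, mannosylated BSA or galactosylated BSA (10 equiv chelate, pH 9 bicine, RT 24 h; FPLC-purified) was labelled with 340 μCi 111In acetate at pH 5.5 for 45 min. It was then gel-filtered (Biospin-6) and checked for purity by FPLC. Mature female Sprague-Dawley rats received 19 μg of conjugate. Four rats per time point (1, 4, 24, 48 h) were killed; blood, liver, bone, kidney and colon were taken and %ID/organ was calculated.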

Rattus norvegicus [3] = organism: Rattus norvegicus; assay: Biodistribution of In-LDTA (conjugated with mannoseBSA) protein using [111In]- in mature female Sprague-Dawley rat colon after injecting for 24 hour.; type: ADME, organism-based; conditions: in vivo; summary of the method: as §1
Rattus norvegicus [4] = organism: Rattus norvegicus; assay: Biodistribution of In-LDTA (conjugated with galactose BSA)protein using [111In]- in mature female Sprague-Dawley rat kidney after injecting for 1 hour.; type: ADME, organism-based; conditions: in vivo; summary of the method: as §1
Rattus norvegicus [5] = organism: Rattus norvegicus; assay: Biodistribution of Gd-LDTA (conjugated with galactose BSA) protein using [111In]- in mature female Sprague-Dawley rat kidney after injecting for 24 hour.; type: ADME, organism-based; conditions: in vivo; summary of the method: as §2
Rattus norvegicus [6] = organism: Rattus norvegicus; assay: Biodistribution of In-LDTA (conjugated with BSA)protein using [111In]- in mature female Sprague-Dawley rat colon after injecting for 48 hr.; type: ADME, organism-based; conditions: in vivo; summary of the method: as §1
Rattus norvegicus [7] = organism: Rattus norvegicus; assay: Biodistribution of Gd-DTA (conjugated with BSA)protein using [111In]- in mature female Sprague-Dawley rat colon after injecting for 24 hour.; type: ADME, organism-based; conditions: in vivo; summary of the method: as §2
Rattus norvegicus [8] = organism: Rattus norvegicus; assay: Biodistribution of In-LDTA (conjugated with BSA) protein using [111In]- in mature female Sprague-Dawley rat kidney after injecting for 1 hour.; type: ADME, organism-based; conditions: in vivo; summary of the method: as §1
Rattus norvegicus [9] = organism: Rattus norvegicus; assay: Biodistribution of Gd-LDTA (conjugated with galactose BSA) protein using [111In]- in mature female Sprague-Dawley rat bone marrow after injecting for 48 hour.; type: ADME, organism-based; conditions: in vivo
Rattus norvegicus [10] = organism: Rattus norvegicus; assay: Biodistribution of Gd-DTA (conjugated with BSA)protein using [111In]- in mature female Sprague-Dawley rat kidney after injecting for 96 hour.; type: ADME, organism-based; conditions: in vivo
[11] = Gadolinium(III) stability constants (log K value) for the compound polyamino carboxylate derivative; type: physicochemical; conditions: 0.1 M KCl
Summary of the method: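 Potentiometric titration under argon at 25.00(5) °C in 0.100 M KCl, meter calibrated to read -log [H+] with dilute standard HCl. LDTPA with an equimolar amount of GdCl3 titrated with CO2-free 0.0999 M KOH, added in 0.100 mL aliquots, up to pH 11. Ligand protonation constants came from a parallel titration without metal. Constants were computed from the titration data.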

Rattus norvegicus [12] = organism: Rattus norvegicus; assay: Biodistribution of Gd-LDTA (conjugated with galactose BSA) protein using [111In]- in mature female Sprague-Dawley rat bone marrow after injecting for 1 hour.; type: ADME, organism-based; conditions: in vivo
Rattus norvegicus [13] = organism: Rattus norvegicus; assay: Biodistribution of In-LDTA (conjugated with mannoseBSA) protein using [111In]- in mature female Sprague-Dawley rat bone after injecting for 1 hour.; type: ADME, organism-based, Bone element; conditions: in vivo; summary of the method: as §1
Rattus norvegicus [14] = organism: Rattus norvegicus; assay: Biodistribution of Gd-LDTA (conjugated with galactose BSA) protein using [153Gd]- in mature female Sprague-Dawley rat blood after injecting for 48 hour.; conditions: in vivo
Rattus norvegicus [15] = organism: Rattus norvegicus; assay: Biodistribution of In-LDTA (conjugated with mannoseBSA) protein using [111In]- in mature female Sprague-Dawley rat bone after injecting for 24 hour.; type: ADME, organism-based, Bone element; conditions: in vivo; summary of the method: as §1
Rattus norvegicus [16] = organism: Rattus norvegicus; assay: Biodistribution of Gd-LDTA (conjugated with galactose BSA) protein using [111In]- in mature female Sprague-Dawley rat liver after injecting for 48 hour.; type: ADME, organism-based; conditions: in vivo; summary of the method: as §2
Rattus norvegicus [17] = organism: Rattus norvegicus; assay: Biodistribution of In-LDTA (conjugated with galactose BSA)protein using [111In]- in mature female Sprague-Dawley rat liver after injecting for 1 hour.; type: ADME, organism-based; conditions: in vivo; summary of the method: as §1
Rattus norvegicus [18] = organism: Rattus norvegicus; assay: Biodistribution of Gd-DTA (conjugated with BSA) protein using [111In]- in mature female Sprague-Dawley rat colon after injecting for 48 hour.; type: ADME, organism-based; conditions: in vivo; summary of the method: as §2
Rattus norvegicus [19] = organism: Rattus norvegicus; assay: Biodistribution of In-LDTA (conjugated with galactose BSA)protein using [111In]- in mature female Sprague-Dawley rat bone after injecting for 48 hour.; type: ADME, organism-based, Bone element; conditions: in vivo; summary of the method: as §1
Rattus norvegicus [20] = organism: Rattus norvegicus; assay: Biodistribution of Gd-DTA (conjugated with BSA)protein using [111In]- in mature female Sprague-Dawley rat bone after injecting for 1 hour.; type: ADME, organism-based, Bone element; conditions: in vivo; summary of the method: as §2
Rattus norvegicus [21] = organism: Rattus norvegicus; assay: Biodistribution of Gd-LDTA (conjugated with galactose BSA) protein using [111In]- in mature female Sprague-Dawley rat kidney after injecting for 1 hour.; type: ADME, organism-based; conditions: in vivo; summary of the method: as §2
Rattus norvegicus [22] = organism: Rattus norvegicus; assay: Biodistribution of In-LDTA (conjugated with galactose BSA)protein using [111In]- in mature female Sprague-Dawley rat colon after injecting for 1 hour.; type: ADME, organism-based; conditions: in vivo; summary of the method: as §1
Rattus norvegicus [23] = organism: Rattus norvegicus; assay: Biodistribution of In-LDTA (conjugated with galactose BSA)protein using [111In]- in mature female Sprague-Dawley rat bone after injecting for 24 hour.; type: ADME, organism-based, Bone element; conditions: in vivo; summary of the method: as §1
Rattus norvegicus [24] = organism: Rattus norvegicus; assay: Biodistribution of Gd-LDTA (conjugated with galactose BSA) protein using [111In]- in mature female Sprague-Dawley rat bone after injecting for 96 hour.; type: ADME, organism-based, Bone element; conditions: in vivo
Rattus norvegicus [25] = organism: Rattus norvegicus; assay: Biodistribution of Gd-LDTA (conjugated with mannose BSA) protein using [111In]- in mature female Sprague-Dawley rat bone after injecting for 1 hour.; type: ADME, organism-based, Bone element; conditions: in vivo; summary of the method: as §2
Rattus norvegicus [26] = organism: Rattus norvegicus; assay: Biodistribution of In-LDTA (conjugated with mannoseBSA) protein using [111In]- in mature female Sprague-Dawley rat colon after injecting for 4 hour.; type: ADME, organism-based; conditions: in vivo; summary of the method: as §1
Rattus norvegicus [27] = organism: Rattus norvegicus; assay: Biodistribution of Gd-LDTA (conjugated with galactose BSA) protein using [111In]- in mature female Sprague-Dawley rat bone after injecting for 24 hour.; type: ADME, organism-based, Bone element; conditions: in vivo; summary of the method: as §2
Rattus norvegicus [28] = organism: Rattus norvegicus; assay: Biodistribution of Gd-LDTA (conjugated with mannose BSA) protein using [111In]- in mature female Sprague-Dawley rat bone marrow after injecting for 48 hour.; type: ADME, organism-based; conditions: in vivo
Rattus norvegicus [29] = organism: Rattus norvegicus; assay: Biodistribution of Gd-LDTA (conjugated with mannose BSA) protein using [111In]- in mature female Sprague-Dawley rat colon after injecting for 96 hour.; type: ADME, organism-based; conditions: in vivo
Rattus norvegicus [30] = organism: Rattus norvegicus; assay: Biodistribution of Gd-DTA (conjugated with BSA)protein using [111In]- in mature female Sprague-Dawley rat liver after injecting for 1 hour.; type: ADME, organism-based; conditions: in vivo; summary of the method: as §2
Rattus norvegicus [31] = organism: Rattus norvegicus; assay: Biodistribution of In-LDTA (conjugated with BSA) protein using [111In]- in mature female Sprague-Dawley rat bone after injecting for 4 hour.; type: ADME, organism-based, Bone element; conditions: in vivo; summary of the method: as §1
Rattus norvegicus [32] = organism: Rattus norvegicus; assay: Biodistribution of In-LDTA (conjugated with mannoseBSA) protein using [111In]- in mature female Sprague-Dawley rat colon after injecting for 48 hour.; type: ADME, organism-based; conditions: in vivo; summary of the method: as §1
Rattus norvegicus [33] = organism: Rattus norvegicus; assay: Biodistribution of In-LDTA (conjugated with galactose BSA)protein using [111In]- in mature female Sprague-Dawley rat liver after injecting for 24 hour.; type: ADME, organism-based; conditions: in vivo; summary of the method: as §1
Rattus norvegicus [34] = organism: Rattus norvegicus; assay: Biodistribution of Gd-LDTA (conjugated with galactose BSA) protein using [111In]- in mature female Sprague-Dawley rat bone marrow after injecting for 24 hour.; type: ADME, organism-based; conditions: in vivo

ID/organ (Rattus norvegicus [1]): 61%
ID/organ (Rattus norvegicus [2]): 18.6%
ID/organ (Rattus norvegicus [3]): 0.732%
ID/organ (Rattus norvegicus [4]): 0.0446%
ID/organ (Rattus norvegicus [5]): 0.14%
ID/organ (Rattus norvegicus [6]): 5.52%
ID/organ (Rattus norvegicus [7]): 2.83%
ID/organ (Rattus norvegicus [8]): 3.15%
ID/organ (Rattus norvegicus [9]): 0.061%
ID/organ (Rattus norvegicus [10]): 2.73%
Log K [11]: 22
ID/organ (Rattus norvegicus [12]): 0.031%
ID/organ (Rattus norvegicus [13]): 10.5%
ID/organ (Rattus norvegicus [14]): 0.037%
ID/organ (Rattus norvegicus [15]): 8.9%
ID/organ (Rattus norvegicus [16]): 34.8%
ID/organ (Rattus norvegicus [17]): 99.7%
ID/organ (Rattus norvegicus [18]): 2.37%
ID/organ (Rattus norvegicus [19]): 0.29%
ID/organ (Rattus norvegicus [20]): 18.1%
ID/organ (Rattus norvegicus [21]): 0.114%
ID/organ (Rattus norvegicus [22]): 0.0098%
ID/organ (Rattus norvegicus [23]): 0.379%
ID/organ (Rattus norvegicus [24]): 9.55%
ID/organ (Rattus norvegicus [25]): 15.6%
ID/organ (Rattus norvegicus [26]): 0.156%
ID/organ (Rattus norvegicus [27]): 7.01%
ID/organ (Rattus norvegicus [28]): 1.77%
ID/organ (Rattus norvegicus [29]): 0.241%
ID/organ (Rattus norvegicus [30]): 14.2%
ID/organ (Rattus norvegicus [31]): 19.1%
ID/organ (Rattus norvegicus [32]): 0.542%
ID/organ (Rattus norvegicus [33]): 65.4%
ID/organ (Rattus norvegicus [34]): 0.04%
Compound: Nc1ccc(CC(C(=O)O)N(CCN(CC(=O)O)CC(=O)O)CCN(CC(=O)O)CC(=O)O)cc1 (centres undefined)
